The term viability denotes a read-out of living cells in per cent, often relative to untreated cells.

Values without a mark were called inactive. Results filed as inconclusive are left out. The source made the active and inactive calls.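 Rule for the calls, unless noted: active = viability at or below 27.92% in each of two runs, the all-compound median minus 4 SD; inconclusive = no clear call, values can overlap the other calls; inactive = the rest.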

Assay [1] in a line: OD615 S. cerevisiae growth inhibition, permissive medium, pilot counter-assay, permissive growth control for S. cerevisiae lifespan shortening project (AID 705;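 active = growth inhibition above 25% in both replicates, a cutoff set 3 SD above the mean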). The note with it: OD615, 24 h, at 10 µM, hits give high values. The method in brief:
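System: Engineered DeaD yeast | Buffer or medium: SC raffinose/galactose permissive medium | Incubation: Cells pre-grown 4 h, then 24 h compound exposure, 30 °C humidified | Measured by: Absorbance (optical density) at 615 nm | Read-out: Reduction in yeast growth (OD615)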

Assay [2] is described as follows: Restrictive medium S. cerevisiae growth inhibition, OD615, pilot screen of yeast lifespan reduction project, restrictive growth control (AID 706;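 active = growth inhibition above a set limit, 3 SD over mean compound inhibition, in both replicates, cut at about 43% in these data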;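 note: modified DeaD lifespan yeast strain shifted to restrictive glucose medium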). The note with it: OD615, 48 h, at 10 µM, hits give high values. In short, it runs like this:
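Material: modified S. cerevisiae; Medium: glucose-based CSMM-D restrictive medium; Compound dosing: one concentration, 10 µM final, 0.25% DMSO; Incubation: 48 h compound exposure at 30 °C; Measured by: OD615.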

A short description of assay [3]: viability gain of MRP-1-high H69AR cells under doxorubicin, pilot screen, MRP-1 activator project, CellTiter-Glo, duplicate (AID 807;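 active = viability increase at or above a cutoff of the median across tested compounds plus 3 SD, cut at about 8.5% in these data, passing the limit was not always enough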;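 note: compound pretreatment 18-22 h then 72 h combined with doxorubicin; 0% = doxorubicin alone and 100% = vehicle without doxorubicin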). The note with it: H69AR viability with doxorubicin, CellTiter-Glo luminescence; at 10 µM; hits give high values. (In general: In ATP-based viability assays light output follows the ATP content of the culture.)
A short description of assay [4]: growth suppression of beta-catenin knockout HCT116, pilot screen, human colon tumor cells (AID 823;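 active = cell viability at or below a set limit in both duplicate runs, the limit being the all-compound median minus 4 SD, cut at about 23% in these data, passing the limit was not always enough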;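 note: 0% = wells killed by 20 µM Hyamine and 100% = untreated DMSO cell wells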). The note with it: CellTiter-Glo, 60 h, at 10 µM, hits give low values.
The nature of assay [5]: growth suppression of PTEN-deleted HCT116, pilot screen, cell-based, HCT116 clonal line, CellTiter-Glo (AID 824).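 Note: 0% = 20 µM Hyamine control and 100% = vehicle cell control.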 The note with it: 60 h, at 10 µM, hits give low values.
A short description of assay [6]: RAM signaling pathway blockade in yeast – S. cerevisiae, Pdr1DBD-CYC8 efflux-inhibited sensitized strain, primary screen (AID 1298;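 active = RAM network inhibition above 8.4% in each of two replicates, 3 SD over the compound average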;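 note: 0% = DMSO untreated cells without growth and 100% = 10 µM 1-NA-PP1 full growth; higher means more yeast growth rescued from 5-FOA killing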). The note with it: S. cerevisiae cbk1-as DSE1-URA3 strain, 5-FOA growth OD615, 2 d; at 50 µM; hits give high values.

Regarding `Cc1cc(NC(=O)CSc2nc3c(c(=O)n2CCc2ccccc2)SC(C)C3)no1` (stereo unspecified), the growth inhibition was -12.6% in assay [1] and -12.3% in assay [2]. Besides, the viability increase in assay [3] is -1.68%. The viability is 89.5% in assay [4] and 96.6% in assay [5]. In addition, the RAM network inhibition in assay [6] was 5.21%.
For the compound `Cn1c(C(C#N)/C(=N\S(=O)(=O)c2cccs2)c2ccccc2)nc2ccccc21` (stereo unspecified), the growth inhibition was -17.5% in assay [1] and -19.6% in assay [2]. Moreover, in assay [3], the viability increase was -1.15%. The values for the viability in assay [4] and in assay [5] were 95.5% and 94.7%, respectively. The RAM network inhibition in assay [6] was 6.16%.
With `N#Cc1nc(-c2ccc(F)cc2)oc1NCCN1CCOCC1`, the growth inhibition is -0.47% in assay [1] and -8.75% in assay [2]. The viability increase in assay [3] was -2.06%. Moreover, the viability in assay [4] was 96%; in assay [5], 92.3%. Further, the RAM network inhibition in assay [6] is 7.83%.
Turning to `Cc1cc(C)cc(NC(=O)CSc2nnc(Cn3c(=O)sc4ccccc43)n2C)c1`, the growth inhibition was -6.84% in assay [1] and -21.8% in assay [2]. The viability increase in assay [3] is -2.93%. Also, the viability in assay [4] was 98.2%; in assay [5], 94.9%. In addition, the RAM network inhibition in assay [6] is 1.37%.
On to `Cn1c(Cn2c(=O)sc3ccccc32)nnc1SCc1ccccc1`, for which the results for the growth inhibition in assay [1] and in assay [2] were -3.71% and -6.89%, respectively. Further, the viability increase in assay [3] was 0.76%. Further, the values for the viability in assay [4] and in assay [5] were 72.9% and 71.2%, respectively. Also, in assay [6], the RAM network inhibition is 4.4%.
In the case of `COc1ccc(C)cc1NS(=O)(=O)c1cccc2nonc12`, the growth inhibition in assay [1] is -8.6%; in assay [2], -10.6%. For the same compound, in assay [3], the viability increase is -3.24%. Moreover, the viability is 95.8% in assay [4] and 94.3% in assay [5]. Besides, the RAM network inhibition in assay [6] is 4.42%.
Turning to `COc1ccc(-c2cc(C(F)(F)F)nc(S(C)(=O)=O)n2)cc1OC`, the growth inhibition was -23.4% in assay [1] and -9.75% in assay [2]. The viability increase in assay [3] is -7.11%. In addition, the viability is 14.5% (active) in assay [4] and 48.7% in assay [5]. Moreover, the RAM network inhibition in assay [6] is -0.26%.
For the compound `Cc1ccccc1-n1c(Cn2c(=O)sc3ccccc32)nnc1SC(C)C`, the growth inhibition was 5.19% in assay [1] and 6.75% in assay [2]. In addition, the viability increase in assay [3] is -0.49%. Further, the viability in assay [4] is 84%; in assay [5] it was 78.4%. Further, in assay [6], the RAM network inhibition is 6.91%.
In the case of `CCC(C)(C(=O)NC1CCCC1)N(CC1CCCO1)C(=O)CNC(=O)c1ccccc1` (stereo unspecified), the growth inhibition was -6.16% in assay [1] and -12.3% in assay [2]. For the same compound, in assay [3], the viability increase is -2.92%. Further, the viability in assay [4] is 98.2%; in assay [5], 93%. Besides, the RAM network inhibition in assay [6] was 1.24%.
As to `CCOC(=O)C1CCN(S(=O)(=O)C(F)(F)c2nc3ccccc3s2)CC1`, the figures for the growth inhibition in assay [1] and in assay [2] were -10.6% and -6.5%, respectively. In addition, the viability increase in assay [3] was -2.27%. The results for the viability in assay [4] and in assay [5] were 82.2% and 87.5%, respectively. In addition, the RAM network inhibition in assay [6] was 5.28%.
On to `O=C(Nc1ccccc1-c1nc2ccccc2s1)c1ccco1`, for which the growth inhibition is -6.38% in assay [1] and -20.9% in assay [2]. Further, the viability increase in assay [3] is -5.19%. The figures for the viability in assay [4] and in assay [5] were 74.7% and 61.9%, respectively. Moreover, the RAM network inhibition in assay [6] was 6.4%.
`COc1ccc(N2CCN(C(=O)c3cc4c(-c5ccc(Cl)cc5)nn(C)c4s3)CC2)cc1`: the values for the growth inhibition in assay [1] and in assay [2] were 2.67% and -4.22%, respectively. Also, the viability increase in assay [3] was -3.45%. The viability in assay [4] is 78.6%; in assay [5] it was 71.4%. The RAM network inhibition in assay [6] was 3.98%.
As to `Cn1c(=O)[nH]c(=O)c2c1nc(Sc1ccccc1)n2CCc1ccccc1`, the results for the growth inhibition in assay [1] and in assay [2] were -4.23% and -5.96%, respectively. For the same compound, in assay [3], the viability increase was -5.18%. The viability is 91.6% in assay [4] and 69.2% in assay [5]. Also, the RAM network inhibition in assay [6] was 7.53%.
In the case of `CCOC(=O)N1CCN(C(=O)c2ccc(N3C(=O)c4ccccc4C3=O)cc2)CC1`, the results for the growth inhibition in assay [1] and in assay [2] were -3.96% and -15.2%, respectively. For the same compound, in assay [3], the viability increase was -2.58%. For the same compound, the viability was 99% in assay [4] and 93.6% in assay [5]. Moreover, the RAM network inhibition in assay [6] was 4.06%.
On to `C=CCOC(=O)c1sc(NC(=O)c2ccco2)nc1C`, for which the growth inhibition in assay [1] was -13.2%; in assay [2], -5.04%. Moreover, the viability increase in assay [3] is -1.25%. Besides, the viability in assay [4] was 94%; in assay [5], 84.6%. In assay [6], the RAM network inhibition was 1.63%.
With `CC(Sc1nc(N2CCOCC2)nc(N2CCOCC2)n1)C(=O)Nc1ccccc1` (stereo unspecified), the growth inhibition in assay [1] was -18.4%; in assay [2], -21.2%. For the same compound, the viability increase in assay [3] was -1.56%. The viability in assay [4] is 95.5%; in assay [5], 93.2%. Further, the RAM network inhibition in assay [6] is 5.6%.
Consider `Cc1ccc(OCC(=O)Nc2ccc(O)c(-c3nc4ccccc4o3)c2)cc1`, for which the values for the growth inhibition in assay [1] and in assay [2] were -10% and -14.9%, respectively. Moreover, the viability increase in assay [3] is -7.57%. Further, the values for the viability in assay [4] and in assay [5] were 38.8% and 54%, respectively. The RAM network inhibition in assay [6] is 2.6%.
For the compound `COC(=O)c1nnc(-c2ccccc2)c(-c2ccccc2)n1`, the growth inhibition in assay [1] is -20.7%; in assay [2] it was -24.7%. The viability increase in assay [3] was -1.82%. The viability is 104% in assay [4] and 99.5% in assay [5]. The RAM network inhibition in assay [6] is 9.17%.
Take `Clc1ccc(-c2nnc(SCc3nc(-c4ccccc4)no3)o2)cc1`: the growth inhibition in assay [1] was -10.1%; in assay [2], -9.97%. Moreover, the viability increase in assay [3] is -3.34%. The viability was 99.2% in assay [4] and 91.7% in assay [5]. Further, the RAM network inhibition in assay [6] is 4.9%.
Consider `CN(CC(=O)N1CCc2ccccc2C1)S(=O)(=O)c1ccc2c(c1)c(=O)n(C)c(=O)n2C`, for which the growth inhibition was -12.3% in assay [1] and -9.22% in assay [2]. Besides, in assay [3], the viability increase is -3.24%. Besides, the values for the viability in assay [4] and in assay [5] were 98.4% and 90.2%, respectively. Also, the RAM network inhibition in assay [6] is 5.95%.
On to `COC(=O)c1cc(=O)[nH]c(SCc2cccc(C)c2)n1`, for which the figures for the growth inhibition in assay [1] and in assay [2] were -9.72% and -0.94%, respectively. Also, in assay [3], the viability increase was -3.27%. Also, the viability is 102% in assay [4] and 101% in assay [5]. Moreover, the RAM network inhibition in assay [6] was 6.8%.
Turning to `CCn1cc(C(=O)NC2CCCCC2)c(=O)c2cc(S(=O)(=O)N(C)C)ccc21`, the growth inhibition in assay [1] is -0.125%; in assay [2], 2.4%. In assay [3], the viability increase was -1.45%. For the same compound, the results for the viability in assay [4] and in assay [5] were 102% and 94.7%, respectively. Besides, in assay [6], the RAM network inhibition was -1.57%.
On to `COc1ccc(-n2c(SCC(=O)Nc3nccs3)nc3c(c2=O)SCC3)cc1`, for which the values for the growth inhibition in assay [1] and in assay [2] were -1.01% and -11.5%, respectively. In addition, the viability increase in assay [3] was -3.87%. In addition, the viability in assay [4] is 93.2%; in assay [5], 84.6%. The RAM network inhibition in assay [6] was 5.95%.
Take `CCN(CC)CCn1c(=S)[nH]c2ccccc2c1=O`: the growth inhibition in assay [1] is -8.59%; in assay [2] it was 6.18%. In assay [3], the viability increase is -1.56%. Also, the viability in assay [4] is 103%; in assay [5], 98.1%. The RAM network inhibition in assay [6] is 6.58%.
For the compound `CCOc1ccc(N(CC(=O)Nc2cccc(Cl)c2)S(=O)(=O)c2c(C)noc2C)cc1`, the growth inhibition in assay [1] was -14.8%; in assay [2] it was -4.69%. Also, the viability increase in assay [3] was -7.01%. In addition, the results for the viability in assay [4] and in assay [5] were 39.2% and 45.7%, respectively. Also, the RAM network inhibition in assay [6] is 12.6%.
Regarding `O=C1CCC(C(=O)NC2(C(=O)NC3CCCCC3)CCCCC2)N1` (stereo unspecified), the growth inhibition in assay [1] was -0.36%; in assay [2], -2.28%. Besides, the viability increase in assay [3] was 0.85%. For the same compound, the values for the viability in assay [4] and in assay [5] were 99.6% and 104%, respectively. The RAM network inhibition in assay [6] was 1%.
`COC(=O)c1ccc(Nc2ncnc3c2cnn3-c2cccc(C)c2)cc1`: the growth inhibition in assay [1] is -13%; in assay [2], -25.2%. Further, the viability increase in assay [3] is -3.78%. The viability is 109% in assay [4] and 93.4% in assay [5]. Also, in assay [6], the RAM network inhibition was 10.5%.
As to `O=C(CSc1nc2c([nH]c3ccccc32)c(=O)n1-c1ccccc1)N1CCOCC1`, the growth inhibition in assay [1] was -7.05%; in assay [2], -18.6%. The viability increase in assay [3] is -6.19%. Moreover, the viability was 93.6% in assay [4] and 87% in assay [5]. The RAM network inhibition in assay [6] is 5.28%.
For the compound `COc1ccc(C(=O)n2nc(C)cc2C)cc1Br`, the results for the growth inhibition in assay [1] and in assay [2] were -8.38% and -1.95%, respectively. The viability increase in assay [3] was -0.08%. Further, the viability in assay [4] is 101%; in assay [5], 99.3%. The RAM network inhibition in assay [6] was -0.42%.
As to `CCOC(=O)Nc1ccc(S(=O)(=O)Nn2cnnc2)cc1`, the growth inhibition in assay [1] is -14.5%; in assay [2] it was 1.07%. The viability increase in assay [3] is 0%. Besides, the values for the viability in assay [4] and in assay [5] were 89% and 108%, respectively. Further, the RAM network inhibition in assay [6] is 3.94%.
As to `Cc1ccc2oc(-c3ccc(NC(=O)CC(C)C)cc3)nc2c1`, the growth inhibition in assay [1] was -9.28%; in assay [2] it was -6.46%. Besides, the viability increase in assay [3] is -0.39%. The values for the viability in assay [4] and in assay [5] were 102% and 92.6%, respectively. Besides, the RAM network inhibition in assay [6] is 7.81%.

These data come from PubChem BioAssay.
